Reference: ChEMBL document CHEMBL1126647, “Fluorine-18-labeled progestin ketals: synthesis and target tissue uptake selectivity of potential imaging agents for receptor-positive breast tumors” (J Med Chem, 1993)

How the values were obtained:
[1] = biological target: T1, Progesterone receptor (Rattus norvegicus) (UniProt Q63449); assay: Tissue distribution in uterus/blood 3 hr after [18F]4 injection into estrogen-primed immature rats at low dose; format: functional, tissue-based
T1 sequence (whole entry): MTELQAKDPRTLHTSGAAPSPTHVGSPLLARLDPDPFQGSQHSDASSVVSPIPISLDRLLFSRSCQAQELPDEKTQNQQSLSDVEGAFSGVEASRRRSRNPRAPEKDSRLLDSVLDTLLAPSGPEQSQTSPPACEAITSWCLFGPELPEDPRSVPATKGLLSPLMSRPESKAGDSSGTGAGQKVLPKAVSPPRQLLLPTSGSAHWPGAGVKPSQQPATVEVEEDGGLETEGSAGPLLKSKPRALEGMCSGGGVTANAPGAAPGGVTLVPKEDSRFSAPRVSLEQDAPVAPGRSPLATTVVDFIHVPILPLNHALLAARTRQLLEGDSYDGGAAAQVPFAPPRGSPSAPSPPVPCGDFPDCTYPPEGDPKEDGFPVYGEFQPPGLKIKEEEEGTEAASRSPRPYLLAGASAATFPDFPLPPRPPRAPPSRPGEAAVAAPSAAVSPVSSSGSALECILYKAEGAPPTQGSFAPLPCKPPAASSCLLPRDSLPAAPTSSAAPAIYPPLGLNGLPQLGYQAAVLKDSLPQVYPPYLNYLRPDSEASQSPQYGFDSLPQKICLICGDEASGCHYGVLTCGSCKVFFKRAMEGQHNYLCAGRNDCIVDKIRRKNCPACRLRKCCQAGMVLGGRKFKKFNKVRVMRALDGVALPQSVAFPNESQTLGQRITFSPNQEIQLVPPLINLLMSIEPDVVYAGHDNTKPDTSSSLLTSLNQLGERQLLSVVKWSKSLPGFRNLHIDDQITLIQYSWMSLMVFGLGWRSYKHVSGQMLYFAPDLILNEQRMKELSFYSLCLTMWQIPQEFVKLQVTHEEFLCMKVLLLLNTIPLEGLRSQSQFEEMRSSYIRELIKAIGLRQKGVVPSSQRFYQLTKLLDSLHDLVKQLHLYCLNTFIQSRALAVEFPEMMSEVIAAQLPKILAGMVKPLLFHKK

[2] = biological target: T1, Progesterone receptor (Rattus norvegicus); assay: Relative binding affinity for progesterone receptor compared to R5020
[3] = biological target: T1, Progesterone receptor (Rattus norvegicus); assay: Tissue distribution in uterus/muscle 1 hr after [18F]4 injection into estrogen-primed immature rats at normal dose; format: functional, tissue-based
How it was run: (§1)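 Female Sprague-Dawley rats, 23 days old, primed with estradiol 5 μg s.c. in 20% ethanol/sunflower oil on two days and used 24 h later. Under ether, they received 51 μCi tracer (30 Ci/mmol) iv via the tail vein in 0.1 mL 10% ethanol/saline. Killed by decapitation at 1 h; tissues weighed and gamma-counted. Results as %ID/g or tissue ratios, mean ± SD, n = 5.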

[4] = biological target: T1, Progesterone receptor (Rattus norvegicus); assay: Tissue distribution in blood 3 hr after [18F]-4 injection into estrogen-primed immature rats; format: functional, tissue-based
How it was run: (§2)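 Immature female Sprague-Dawley rats, estradiol-primed (5 μg s.c. in 20% ethanol/sunflower oil, two successive days, used 24 h later). Tracer (30 Ci/mmol) in 10% ethanol/saline was injected iv into the tail vein under ether anesthesia. Animals were decapitated 3 h postinjection; organs weighed and gamma-counted. %ID/g, mean ± SD, n = 5.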

[5] = biological target: T1, Progesterone receptor (Rattus norvegicus); assay: Tissue distribution in fat 1 hr after [18F]4 injection into estrogen-primed immature rats at low dose; format: functional, tissue-based; conditions: Adipose tissue
How it was run: (§3)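 Estrogen-primed immature female Sprague-Dawley rats (estradiol 5 μg s.c. daily ×2, used 24 h later) were given a reduced tracer dose of 30 μCi in 0.04 mL 10% ethanol/saline, tail vein iv, under ether. Decapitated at 1 h; organs weighed and gamma-counted. Results as %ID/g or uterus/tissue ratio, mean ± SD, n = 5.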

[6] = biological target: T1, Progesterone receptor (Rattus norvegicus); assay: Tissue distribution in lung 3 hr after [18F]4 injection into estrogen-primed immature rats; format: functional, tissue-based; how it was run: as §2
[7] = biological target: T1, Progesterone receptor (Rattus norvegicus); assay: Tissue distribution in liver 1 hr after [18F]4 injection into estrogen-primed immature rats at normal dose; format: functional, tissue-based; how it was run: as §1
[8] = biological target: T1, Progesterone receptor (Rattus norvegicus); assay: Tissue distribution in kidney 1 hr after [18F]4 injection into estrogen-primed immature rats co-injected with uterine uptake blocker ([…]); format: functional, tissue-based
How it was run: (§4)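 Blocking group: estrogen-primed immature female Sprague-Dawley rats (estradiol 5 μg s.c. ×2 days, used 24 h later). ORG 2058 18 μg was co-injected with the tracer dose iv via tail vein, 0.2 mL injection volume in 10% ethanol/saline. Killed 1 h later; tissues weighed and gamma-counted. Results as %ID/g or ratios, mean ± SD, n = 5.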

[9] = biological target: T1, Progesterone receptor (Rattus norvegicus); assay: Tissue distribution in uterus 1 hr after [18F]4 injection into estrogen-primed immature rats at low dose; format: functional, tissue-based; how it was run: as §3
[10] = biological target: T1, Progesterone receptor (Rattus norvegicus); assay: Tissue distribution in muscle 3 hr after [18F]4 injection into estrogen-primed immature rats; format: functional, tissue-based; how it was run: as §2
[11] = biological target: T1, Progesterone receptor (Rattus norvegicus); assay: Tissue distribution in ovaries 1 hr after [18F]4 injection into estrogen-primed immature rats co-injected with uterine uptake blocker (ORG2058); format: functional, tissue-based; conditions: Female gonad; how it was run: as §4
[12] = biological target: T1, Progesterone receptor (Rattus norvegicus); assay: Tissue distribution in brain 3 hr after [18F]4 injection into estrogen-primed immature rats; format: functional, tissue-based; how it was run: as §2
[13] = biological target: T1, Progesterone receptor (Rattus norvegicus); assay: Tissue distribution in uterus/blood 1 hr after [18F]4 injection into estrogen-primed immature rats at low dose; format: functional, tissue-based; how it was run: as §3
[14] = Partition coefficient (logP); format: physicochemical; conditions: octanol/water
How it was run: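 Octanol/water partition measured as log P by the Minick method. For some reference progestins, log P was also measured by shake flask.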

[15] = biological target: T1, Progesterone receptor (Rattus norvegicus); assay: Tissue distribution in uterus/blood 1 hr after [18F]4 injection into estrogen-primed immature rats co-injected with uterine uptake blocker (ORG 2058); format: functional, tissue-based; how it was run: as §4
[16] = biological target: T1, Progesterone receptor (Rattus norvegicus); assay: Tissue distribution in brain 1 hr after [18F]-4 injection into estrogen-primed immature rats at low dose; format: functional, tissue-based; how it was run: as §3
[17] = biological target: T1, Progesterone receptor (Rattus norvegicus); assay: Tissue distribution in uterus 3 hr after [18F]4 injection into estrogen-primed immature rats; format: functional, tissue-based; how it was run: as §2
[18] = biological target: T1, Progesterone receptor (Rattus norvegicus); assay: Tissue distribution in ovaries 3 hr after [18F]4 injection into estrogen-primed immature rats; format: functional, tissue-based; conditions: Female gonad; how it was run: as §2
[19] = biological target: T1, Progesterone receptor (Rattus norvegicus); assay: Tissue distribution in uterus/muscle 3 hr after [18F]4 injection into estrogen-primed immature rats; format: functional, tissue-based
How it was run: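 Immature female Sprague-Dawley rats (23 days old) were primed with 5 μg estradiol in 20% ethanol/sunflower oil s.c. on two successive days and used 24 h after the last injection. The 18F tracer (51 μCi, specific activity 30 Ci/mmol) in 10% ethanol/saline was given iv in the tail vein under ether anesthesia. Rats were decapitated at 3 h, and organs were weighed and gamma counted. Ratio of %ID/g, n = 5.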

[20] = biological target: T1, Progesterone receptor (Rattus norvegicus); assay: Tissue distribution in muscle 1 hr after [18F]4 injection into estrogen-primed immature rats at low dose; format: functional, tissue-based; how it was run: as §3
[21] = biological target: T1, Progesterone receptor (Rattus norvegicus); assay: Tissue distribution in ovaries 1 hr after [18F]4 injection into estrogen-primed immature rats at normal dose; format: functional, tissue-based; conditions: Female gonad; how it was run: as §1
[22] = biological target: T1, Progesterone receptor (Rattus norvegicus); assay: Tissue distribution in uterus/blood 1 hr after [18F]4 injection into estrogen-primed immature rats at normal dose; format: functional, tissue-based; how it was run: as §1
[23] = biological target: T1, Progesterone receptor (Rattus norvegicus); assay: Tissue distribution in bone 1 hr after [18F]-4 injection into estrogen-primed immature rats co-injected with uterine uptake blocker (ORG 2058); format: functional, tissue-based; conditions: Bone element; how it was run: as §4
[24] = biological target: T1, Progesterone receptor (Rattus norvegicus); assay: Tissue distribution in bone 1 hr after [18F]4 injection into estrogen-primed immature rats at normal dose; format: functional, tissue-based; conditions: Bone element; how it was run: as §1
[25] = biological target: T1, Progesterone receptor (Rattus norvegicus); assay: Tissue distribution in kidney 3 hr after [18F]4 injection into estrogen-primed immature rats; format: functional, tissue-based; how it was run: as §2
[26] = biological target: T1, Progesterone receptor (Rattus norvegicus); assay: Tissue distribution in brain 1 hr after [18F]-4 injection into estrogen-primed immature rats co-injected with uterine uptake blocker (ORG 2058); format: functional, tissue-based; how it was run: as §4

Row | uterus/blood ratio [1] | relative binding affinity (RBA) [2] | uterus/muscle ratio [3] | Injected dose/g [4] | Injected dose/g [5] | Injected dose/g [6] | Injected dose/g [7] | Injected dose/g [8] | Injected dose/g [9] | Injected dose/g [10] | Injected dose/g [11] | Injected dose/g [12] | uterus/blood ratio [13] | logP [14] | uterus/blood ratio [15] | Injected dose/g [16] | Injected dose/g [17] | Injected dose/g [18] | uterus/muscle ratio [19] | Injected dose/g [20] | Structure (SMILES) | other results
1 | 7.57 | 53 | 3.85 | 0.28% | 5.39% | 0.91% | 3.41% | 2.18% | 3.3% | 0.49% | 2.29% | 0.2% | 6.34 | 5.71 | 3.06 | 0.57% | 2.13% | 2.19% | 4.61 | 0.82% | CC(=O)[C@@]12O[C@](C)(c3ccc(F)cc3)O[C@@H]1CC1C3CCC4=CC(=O)CC[C@]4(C)C3CC[C@@]12C (some centres not stated) | Injected dose/g [21]: 3.93%; uterus/blood ratio [22]: 6.59; Injected dose/g [23]: 1.44%; Injected dose/g [24]: 1.76%; Injected dose/g [25]: 1.47%; Injected dose/g [26]: 0.55%
2 | 38 | 240 | 8.2 | 0.1% | 3.78% | 0.22% | 4.25% | 1.28% | 4.06% | 0.16% | 1.37% | 0.06% | 14.5 | 4.92 | 3.69 | 0.39% | 3.86% | 1.78% | 27.9 | 0.464% | C[C@@]1(c2ccc(F)cc2)O[C@@H]2CC3C4CCC5=CC(=O)CC[C@@H]5C4CC[C@]3(C)[C@]2(C(=O)CO)O1 (some centres not stated) | Injected dose/g [21]: 2.8%; uterus/blood ratio [22]: 14; Injected dose/g [23]: 0.6%; Injected dose/g [24]: 0.62%; Injected dose/g [25]: 0.45%; Injected dose/g [26]: 0.28%
